Laboratory results: ChEMBL document CHEMBL1240328, “Selective compounds define Hsp90 as a major inhibitor of apoptosis in small-cell lung cancer” (Nat Chem Biol, 2007)
Active and inactive are the calls of the source. The rule behind the calls is not given here.

Assays:
[1] = target: Heat shock protein HSP 90-beta (Homo sapiens) (UniProt P08238); assay: Inhibition of HSP90-mediated antiapoptotic activity in human NCI-H526 cells assessed as increase in caspase-3 activity at 10 uM after 72 hrs by fluorescence assay in presence of caspase-9 inhibitor Z-LEHD-FMK; format: cell-based
Procedure, shortened: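 NCI-H526 cells pretreated with Z-LEHD-FMK (100 µM), then exposed to 10 µM for 72 h. Caspase-3 activation read by Z-DEVD-R110 fluorescence. Caspase-3 and PARP cleavage read by western blot. n = 3.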

[2] = target: Heat shock protein HSP 90-beta (Homo sapiens) (UniProt P08238); assay: Inhibition of HSP90-mediated antiapoptotic activity in human MCF7 cells assessed as induction of cell growth arrest at 20 uM after 24 hrs by propidium iodide staining-based flow cytometry
[3] = target: Heat shock protein HSP 90-beta (Homo sapiens) (UniProt P08238); assay: Inhibition of HSP90-mediated antiapoptotic activity in human SKBR3 cells assessed as induction of caspase-9 cleavage at 20 uM after 24 hrs by Western blot analysis; format: cell-based; conditions: SK-BR-3
Procedure, shortened: (§1)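 SKBr3 cells at 60–70% confluence were exposed to drug or DMSO vehicle. Lysis was in 50 mM Tris pH 7.4, 150 mM NaCl, 1% NP-40, with protein measured by BCA. Lysates of 20–100 µg were run on SDS-PAGE, blotted to nitrocellulose, probed with primary antibodies and detected with a peroxidase-conjugated secondary (1:5,000). Loading was checked with β-actin or PI(3)K p85.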

[4] = target: Heat shock protein HSP 90-beta (Homo sapiens) (UniProt P08238); assay: Effect on HSP90-mediated survivin expression in human NCI-H526 cells at 25 uM after 24 hrs by Western blot analysis; format: cell-based
Procedure, shortened: (§2)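 NCI-H526 cells were exposed for 24 h to drug or DMSO vehicle. Lysates were made in 50 mM Tris pH 7.4, 150 mM NaCl, 1% NP-40 and quantified by BCA. Western blot used 20–100 µg protein per lane, with β-actin as loading control.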

[5] = target: Heat shock protein HSP 90-beta (Homo sapiens) (UniProt P08238); assay: Inhibition of HSP90-mediated antiapoptotic activity in human NCI-H526 cells assessed as disruption of protein-Apaf-1 complex at 20 uM after 24 hrs by Western blot analysis; format: cell-based
Procedure, shortened: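 NCI-H526 cells treated for 24 h with vehicle or inhibitors (20 µM or 50 µM). Proteins isolated with Apaf-1-specific antibody and whole lysates analysed by western blot. n = 3.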

[6] = target: Heat shock protein HSP 90-beta (Homo sapiens) (UniProt P08238); assay: Inhibition of HSP90-mediated antiapoptotic activity in human SKBR3 cells assessed as induction of cell growth arrest at 50 uM after 24 hrs by propidium iodide staining-based flow cytometry; conditions: SK-BR-3
SK-BR-3 [7] = assay: Inhibition of HSP70-mediated antiapoptotic activity in human SKBR3 cells assessed as release of Apaf-1 from chaperon complex after 24 hrs by Western blot analysis; format: cell-based
Procedure, shortened: (§3)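 SKBr3 cells were treated for 24 h. Lysates were probed by western blot for caspase-3 and PARP cleavage. Apaf-1 complexes were pulled down with Apaf-1 antibody (with control IgG) and immunoblotted.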

[8] = target: Heat shock protein HSP 90-beta (Homo sapiens) (UniProt P08238); assay: Inhibition of HSP90-mediated antiapoptotic activity in human NCI-N417 cells assessed as subG1 accumulation at 2.5 uM after 72 hrs by propidium iodide staining-based flow cytometry; format: cell-based; conditions: NCI-H417
Procedure, shortened: (§4)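 Asynchronously growing cells were treated with compound, stained with propidium iodide and analysed by flow cytometry. The read-out was the percentage of cells with sub-G1 DNA content.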

[9] = target: Heat shock protein HSP 90-beta (Homo sapiens) (UniProt P08238); assay: Inhibition of HSP90-mediated antiapoptotic activity in human SKBR3 cells assessed as induction of PARP cleavage at 50 uM after 24 hrs by Western blot analysis; format: cell-based; conditions: SK-BR-3; procedure, shortened: as §1
[10] = target: Heat shock protein HSP 90-beta (Homo sapiens) (UniProt P08238); assay: Inhibition of HSP90-mediated antiapoptotic activity in human MCF7 cells assessed as induction of cell growth arrest at 100 uM after 24 hrs by propidium iodide staining-based flow cytometry
[11] = target: Heat shock protein HSP 90-beta (Homo sapiens) (UniProt P08238); assay: Inhibition of HSP90-mediated antiapoptotic activity in human SKBR3 cells assessed as induction of caspase-9 cleavage at 400 uM after 24 hrs by Western blot analysis; format: cell-based; conditions: SK-BR-3; procedure, shortened: as §1
[12] = target: Heat shock protein HSP 90-beta (Homo sapiens) (UniProt P08238); assay: Inhibition of HSP90-mediated antiapoptotic activity in human SKBR3 cells assessed as induction of cell growth arrest at 20 uM after 24 hrs by propidium iodide staining-based flow cytometry; conditions: SK-BR-3
[13] = target: Heat shock protein HSP 90-beta (Homo sapiens) (UniProt P08238); assay: Inhibition of HSP90-mediated antiapoptotic activity in human NCI-N417 cells assessed as subG1 accumulation at 15 uM after 72 hrs by propidium iodide staining-based flow cytometry; format: cell-based; conditions: NCI-H417; procedure, shortened: as §4
[14] = target: Heat shock protein HSP 90-beta (Homo sapiens) (UniProt P08238); assay: Effect on HSP90-mediated Bcl-2 expression in human NCI-H526 cells at 25 uM after 24 hrs by Western blot analysis; format: cell-based; procedure, shortened: as §2
[15] = target: Heat shock protein HSP 90-beta (Homo sapiens) (UniProt P08238); assay: Inhibition of HSP90-mediated antiapoptotic activity in human NCI-H526 cells assessed as subG1 accumulation at 25 uM after 72 hrs by propidium iodide staining-based flow cytometry; format: cell-based
Procedure, shortened: (§5)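 SCLC cells treated for 72 h with graded doses. Mitochondrial membrane potential read by flow cytometry after JC-1 staining, with green-only emission indicating depolarization. Sub-G1 DNA content read after propidium iodide staining. CCCP used as positive control. n = 3 repeat experiments.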

[16] = target: Heat shock protein HSP 90-beta (Homo sapiens) (UniProt P08238); assay: Inhibition of HSP90-mediated antiapoptotic activity in human NCI-H69 cells assessed as mitochondrial membrane depolarization at 5 uM after 72 hrs by JC-1 staining-based flow cytometry; format: cell-based
Procedure, shortened: (§6)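 Mitochondrial membrane potential was measured by JC-1 staining and flow cytometry. Depolarization was scored as a shift to cells emitting only green fluorescence. The mitochondrial uncoupler CCCP served as positive control.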

[17] = target: Heat shock protein HSP 90-beta (Homo sapiens) (UniProt P08238); assay: Inhibition of HSP90-mediated antiapoptotic activity in human NCI-H187 cells assessed as subG1 accumulation at 5 uM after 72 hrs by propidium iodide staining-based flow cytometry; format: cell-based; procedure, shortened: as §5
[18] = target: Heat shock protein HSP 90-beta (Homo sapiens) (UniProt P08238); assay: Inhibition of HSP90-mediated antiapoptotic activity in human MCF7 cells assessed as induction of PARP cleavage at 400 uM after 24 hrs by Western blot analysis; format: cell-based
[19] = target: Heat shock protein HSP 90-beta (Homo sapiens) (UniProt P08238); assay: Inhibition of HSP90-mediated antiapoptotic activity in human NCI-N417 cells assessed as mitochondrial membrane depolarization at 5 uM after 96 hrs by JC-1 staining-based flow cytometry; format: cell-based; conditions: NCI-H417; procedure, shortened: as §6
[20] = target: Heat shock protein HSP 90-beta (Homo sapiens) (UniProt P08238); assay: Inhibition of HSP90-mediated antiapoptotic activity in human MCF7 cells assessed as induction of caspase-9 cleavage at 400 uM after 24 hrs by Western blot analysis; format: cell-based
[21] = target: Heat shock protein HSP 90-beta (Homo sapiens) (UniProt P08238); assay: Inhibition of HSP90-mediated antiapoptotic activity in human NCI-H526 cells assessed as reduction in BAD phosphorylation at 50 uM after 24 hrs by Western blot analysis; format: cell-based
SK-BR-3 [22] = assay: Inhibition of HSP70-mediated antiapoptotic activity in human SKBR3 cells assessed as induction of caspase-3 cleavage after 24 hrs by Western blot analysis; format: cell-based; procedure, shortened: as §3
SK-BR-3 [23] = assay: Inhibition of HSP70-mediated antiapoptotic activity in human SKBR3 cells assessed as increase in caspase-3 activity after 24 hrs by Western blot analysis; format: cell-based
[24] = target: Heat shock protein HSP 90-beta (Homo sapiens) (UniProt P08238); assay: Inhibition of HSP90-mediated antiapoptotic activity in human NCI-H526 cells assessed as induction of cell death at 10 uM after 72 hrs by propidium iodide staining-based flow cytometry in presence of broad-spectrum caspase inhibitor Boc-D-FMK
Procedure, shortened: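 NCI-H526 cells pretreated for 3 h with Boc-D-FMK (100 µM), then exposed to 10 µM for 72 h. Flow cytometry after JC-1 staining for mitochondrial potential and after propidium iodide staining for DNA content. n = 3.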

Heat shock protein HSP 90-beta (Homo sapiens), sequence (P08238 whole entry): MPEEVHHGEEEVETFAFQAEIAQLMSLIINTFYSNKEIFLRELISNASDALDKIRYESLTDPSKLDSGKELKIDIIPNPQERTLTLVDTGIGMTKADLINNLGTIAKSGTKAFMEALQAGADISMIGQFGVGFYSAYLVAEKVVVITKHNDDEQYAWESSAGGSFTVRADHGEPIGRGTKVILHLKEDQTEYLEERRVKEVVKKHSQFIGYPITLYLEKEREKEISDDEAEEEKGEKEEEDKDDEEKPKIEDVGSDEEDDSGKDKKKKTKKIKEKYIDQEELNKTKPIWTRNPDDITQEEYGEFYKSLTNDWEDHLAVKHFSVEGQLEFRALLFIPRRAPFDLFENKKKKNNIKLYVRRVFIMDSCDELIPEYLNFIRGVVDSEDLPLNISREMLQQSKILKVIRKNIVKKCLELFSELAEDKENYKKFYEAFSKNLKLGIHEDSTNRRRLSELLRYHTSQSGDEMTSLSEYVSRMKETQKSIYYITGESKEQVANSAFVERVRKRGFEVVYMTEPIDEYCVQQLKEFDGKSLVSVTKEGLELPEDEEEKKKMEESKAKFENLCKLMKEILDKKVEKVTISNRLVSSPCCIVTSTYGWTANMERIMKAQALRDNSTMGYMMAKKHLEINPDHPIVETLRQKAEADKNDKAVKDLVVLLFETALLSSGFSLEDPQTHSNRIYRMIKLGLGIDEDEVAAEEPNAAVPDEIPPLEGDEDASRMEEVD

- Activity [1]: inactive
- Activity [2]: inactive
- Activity [3]: inactive
- Activity [5]: inactive
- Activity [6]: inactive
- Activity [8]: inactive
- Activity [9]: inactive
- Activity [10]: Active
- Activity [11]: inactive
- Activity [12]: inactive
- Activity [13]: inactive
- Activity [14]: inactive
- Activity [15]: inactive
- Activity [16]: inactive
- Activity [17]: inactive
- Activity [18]: inactive
- Activity [19]: inactive
- Activity [20]: inactive
- Activity [21]: inactive
SMILES: O=CN1CC/C(=C/c2ccc3c(c2)OCO3)C1=O
- Activity [4]: inactive
- inhibition (SK-BR-3 [7]): inactive
- inhibition (SK-BR-3 [22]): Active
- inhibition (SK-BR-3 [23]): Active
- Activity [24]: inactive
